Experimental data published in ChEMBL document CHEMBL4513216, “Probing the Open Global Health Chemical Diversity Library for Multistage-Active Starting Points for Next-Generation Antimalarials” (ACS Infect Dis, 2020).

Assay: Toxicity liver stage against HepG2, at 10uM
Format: cell-based
Design: test concentration 10 uM, cell line HepG2-A16-CD81EGFP
Conditions: human, HepG2-A16-CD81EGFP cells; read-out: INHIBITION
Method in brief: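 Uninfected HepG2-A16-CD81EGFP cells, 3 × 10^3 per well, 1536-well, plated on prespotted compound at 10 μM final, parasite-free screening media added to match infected plates; puromycin 10 μM positive, DMSO 0.5% negative; run in parallel with 48 h PbLuc assay at 37 °C, 5% CO2; viability by CellTiter-Glo luminescence, normalized to controls.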

Structure (SMILES) | cytotoxicity at 10 µM
O=C(Nc1ccc2c(c1)OCO2)N1CCN(CCn2cccn2)CC1 | 0.741%
c1ccc(OCCCN2CCN(c3ccc4nncn4n3)CC2)cc1 | -0.421%
c1ncc2c(n1)CN(c1ncnc3[nH]ccc13)CC2 | -4.28%
CCOc1ncccc1Cn1cc(-c2nccn2C)nn1 | -1.38%
COc1ccc2c(c1)CN(C)C(=O)CCN2CC(O)C(F)(F)F (stereo unspecified) | -6.84%
Cc1ccc(-c2nn(-c3cccc(F)c3)cc2CN(CCO)CCO)o1 | 8.43%
Cc1ccc(C(=O)NCc2cccnc2N(C)C)o1 | -6.86%
c1c2c(nn1CC1CC1)C(CNC1CCOCC1)OCC2 (stereo unspecified) | 7.43%
CC(C(=O)N1CCCCC1)n1nc(-c2cccs2)cc(N)c1=O (stereo unspecified) | 10.8%
COc1cccc(Cl)c1C(C(=O)O)N1CCC(O)(c2cccnc2)CC1 (stereo unspecified) | 6.03%
Cn1ccc(C(=O)N(CC(F)(F)F)c2cccc(Cl)c2)cc1=O | -0.0519%
COCCN1CCCc2sc(C(=O)N3CCCN(C)CC3)nc21 | 0.534%
CCC[C@@H]1CN(Cc2ccc(C(F)(F)F)nc2)C[C@H]1C(=O)O | 0.425%
Cc1nc(CN2CCCC(NCCOc3ccccc3)C2)no1 (stereo unspecified) | -7.98%
COc1ccc(S(=O)(=O)C(F)(F)F)cc1NC(=O)CSC | 10.9%
CS(=O)(=O)c1ccc(NCC2CCCO2)c(S(C)(=O)=O)c1 (stereo unspecified) | 3.72%
COc1cc2c(cc1CNC(=O)Cc1ccc(C)nc1)OC(C)C2 (stereo unspecified) | -6.47%
Cc1cccc(=O)n1CCC(=O)N1CC[C@@](O)(C2CCC2)[C@H](C)C1 | 5.8%
Cc1ncc(CN2CCc3c(nc(-c4ccccn4)[nH]c3=O)C2)n1C | -30.1%
Cc1nn(C)c(Cl)c1C1CCCN1C(=O)c1cc(C2CC2)on1 (stereo unspecified) | -13.3%
CC1CCN(C(=O)c2cnn3c(-c4ccco4)ccnc23)CC1 | 8.77%
Cc1cc(C)nc(C2(C)CCCN2CCO)n1 (stereo unspecified) | -3.89%
NC(=O)c1ccc(CN2CCC(N3CCCC3)CC2)cc1 | -2.3%

Structure (SMILES) | cytotoxicity at 10 µM
CCOCC1CN(Cc2ccco2)Cc2nccn2C1 (stereo unspecified) | -142%
CC(C)Oc1ncc(C(=O)N2CCc3ccc(O)cc3C2)cc1Cl | 1.61%
CN(Cc1nc(-c2cccs2)no1)Cc1nc2c(s1)CCCC2 | 3.01%
Cc1noc(COCC(=O)Nc2cc(C)c(Br)cn2)n1 | 5.5%
COc1c(CNC2CCc3cc(F)ccc32)c(C(C)C)nn1C (stereo unspecified) | 1.16%
CC(C(=O)Nc1ccccc1Sc1ccccc1)S(C)(=O)=O (stereo unspecified) | -1.7%
Cc1ncnc(N2CCN(C(=O)C3CC4(CCNCC4)CN3)CC2)c1C (stereo unspecified) | -14.7%
CCOc1ccc(Oc2cc(N)ccn2)cc1 | 2.9%
NC(=O)c1cn(CC2CC2)c(C2CC2)n1 | 0.524%
COCCOCC1(CNCc2cccc(OC)c2)C[C@@H](O)[C@@H](O)C1 (stereo partly specified) | 0.994%
CC(C)N1[C@H](CN2CCCC2)C[C@@H]2CN(C(=O)c3ccoc3)CC[C@@H]21 | -135%
COc1ccc(S(=O)(=O)N2CCC(O)(CN(C)C)C2)cc1 (stereo unspecified) | -3.36%
N#Cc1cccc(SCCS(N)(=O)=O)c1 | -2.53%
COCCN1CCN(C(=O)c2cc(C(C)C)on2)[C@H]2CS(=O)(=O)C[C@H]21 | -12%
CCN1CCC(CNCc2cc(C)ccc2OC)C1 (stereo unspecified) | 17.4%
CCN1CC(COC(=O)c2cccc(Br)c2)CC1=O (stereo unspecified) | 4.91%
CCCc1nnsc1C(=O)NCC(O)c1ccc(SC)cc1 (stereo unspecified) | 1.71%
CCc1nccn1CCC(=O)N1CCN(c2ccccc2C)CC1C (stereo unspecified) | 11%
CCc1noc(CN2CCN(C(=O)c3ccccn3)CC2)n1 | -0.775%
CCN(CC)Cc1ccc(C(=O)NC2CCc3cc(F)ccc32)o1 (stereo unspecified) | -9.03%
Nc1cc2c(nn1)CCN(C(=O)c1ccccc1Oc1cccnc1)C2 | -6.21%
NC(c1ccc(Cl)cc1)c1cccs1 (stereo unspecified) | -17.1%
CS(=O)(=O)N1CCC(Oc2ccc(C#N)cc2)CC1 | -8.97%

Structure (SMILES) | cytotoxicity at 10 µM
Nc1cc(-c2ccc(C(=O)O)cc2O)c2cc[nH]c2n1 | 10.3%
Cc1nn(C)c(C)c1S(=O)(=O)N(C)Cc1nn(C)c(Cl)c1Cl | -3.78%
CCN(CC)c1ccc(C(=O)N2C[C@H]3CC[C@@H](C2)N(CCOC)C3)cc1 | -12.3%
COc1cccc(N2CCN(C(=O)CO)CC2=O)c1 | 0.995%
Cc1cnn(CC(C)Nc2nc(C)cc(N(C)C)n2)c1 (stereo unspecified) | 7.07%
CCOc1ncccc1NC(=O)N1CCN(c2cccc(C)c2C)CC1 | 81.2%
COc1ccc(CN2C[C@H]3CC[C@@H](C2)N(Cc2snnc2C)C3)cc1 | -21.7%
CCc1nc(CNC2CCCc3c2cnn3CC)cs1 (stereo unspecified) | 5.12%
CC(=O)N1Cc2ccccc2OC2(CCN(C(=O)C3CC3)CC2)C1 | 9.91%
COc1ccc(CNC2CCN(c3ccccc3)C2)cc1O (stereo unspecified) | 8.63%
Cc1noc(-c2cccnc2N(C)Cc2ccc([S+](C)[O-])cc2)n1 (stereo unspecified) | 46%
O=C(O)[C@@H]1CN(Cc2ccc(-c3cc[nH]n3)s2)C[C@H]1C1CC1 | 5.13%
CN(C(=O)C(c1c(F)cccc1Cl)N(C)C)c1nccs1 (stereo unspecified) | -58%
CC(C)c1cc(C(=O)N2CCC3(CC2)c2ccccc2[C@@H](N)[C@@H]3O)cs1 | -7.34%
Cc1ccc(NC2CCN(C(=O)c3cccc4c3ccn4C)CC2)nn1 | -17.3%
CCCc1nnc(NCCc2noc(C3CCCC3)n2)o1 | 20.2%
Cc1cc(NC(=O)C(C#N)Cc2cnn(C)c2C)no1 (stereo unspecified) | 4.58%
O=C(CN1CCCS1(=O)=O)Nc1cccc(COC2CCCCC2)c1 | 0.568%
CCN(CC1CCOC1)C(=O)c1ccc(COc2ccccc2C#N)o1 (stereo unspecified) | 3.34%
Clc1ccccc1C1(c2ccnc(-c3ccncc3)n2)CCNCC1 | -8.16%
Cc1cnn(CC(C)NCC(=O)NCCOc2ccccc2)c1 (stereo unspecified) | 1.36%
CC(CN1CCOC1=O)NC(=O)c1cccc(Cl)c1Cl (stereo unspecified) | -3.26%
Cc1cc(C)c(CNC(=O)N2CCN(c3cnccn3)CC2)c(=O)[nH]1 | -2.58%

Structure (SMILES) | cytotoxicity at 10 µM
OC(CNCCn1cccn1)COc1ccc(Br)cc1 (stereo unspecified) | -8.03%
Cn1ccnc1CN1CCCCC1c1nc(-c2ccccc2)no1 (stereo unspecified) | -47.5%
Cn1c(CN2CCN(CC3CC3)CC2)nnc1C1CCC1 | -26.7%
CNC(=O)c1cn[nH]c1C1(C)CCCN(Cc2ccccc2OC)C1 (stereo unspecified) | 0.353%
CC(C)C1CN(c2ncccn2)CCC(=O)N1CC1CC1 (stereo unspecified) | 0.0666%
COC1CN(C(=O)CC(C)(C)C)CCC(=O)N(C)c2ccccc21 (stereo unspecified) | -4.7%
Cc1cc(CN[C@H](C(N)=O)[C@@H](C)O)c(C)s1 | 9.5%
CCc1nnc(CN2CCCN(C(=O)c3ccccn3)CC2)o1 | -5.56%
CCSC1(CNc2ncc(Br)cn2)CCOCC1 | -2.72%
Cc1nc(CN2CCCCC2CCc2ccc(O)cc2)no1 (stereo unspecified) | 1.18%
CC(C)c1nnc2n1CCN(C(=O)CN(C)Cc1ccccc1)C2 | -5.17%
CC1CN(CC(=O)NCc2ccccc2)CCN1Cc1nccn1C (stereo unspecified) | -16.2%
Cc1cc(C(=O)O)ccc1NS(=O)(=O)c1c(C)nn(C(C)C)c1C | 5.31%
COc1cccc(CC(C)NC(=O)c2ccc(CNC(C)=O)cc2)c1 (stereo unspecified) | 7.21%
COCCOc1ccccc1C(=O)N1CCCCC1c1nccs1 (stereo unspecified) | 0.642%
COc1cc(OC)c(CNC(=O)NCc2ccc(C#N)cc2)c(OC)c1 | 8.01%
CCN(C(=O)c1cc2c([nH]c1=O)CCCC2=O)C1CCCCC1 | -4.07%
COc1ccc(NS(=O)(=O)c2cnc(NC(C)=O)s2)cc1 | 10.9%
Cc1nc(CN2C[C@H]3C[C@H](C(=O)NCC4CC4)N(C)[C@H]3C2)cs1 | -5.13%
CC(C)C1SCC(=O)Nc2c1c(O)nn2C1CCCC1 (stereo unspecified) | 1.4%
COCCNc1nnc(-c2ccc(C)nc2)s1 | -8.55%
Cc1cc(C(=O)N2CCC(c3nccn3Cc3ccccn3)CC2)no1 | -1.85%
O=c1[nH]c2cc(S(=O)(=O)N3CCC(c4ccsc4)CC3)ccc2o1 | -9.69%

Structure (SMILES) | cytotoxicity at 10 µM
CN(C)C(=O)c1cccc(NC(=O)c2cnn(C)c2)c1 | -1.96%
CC[C@@H](CO)Nc1nccc(-c2c[nH]c3cc(C(=O)OC)ccc23)n1 | 67.7%
CCC1CCCCN1C(=O)Cn1nc(-c2ccc(C)o2)cc(N)c1=O (stereo unspecified) | 3.27%
CCN(C(c1cccnc1)c1ccc2c(c1)CCO2)S(C)(=O)=O (stereo unspecified) | -8.28%
Cc1ccc(S(=O)(=O)CCC(=O)NCc2nnc3n2CCC3)cc1 | 3.55%
Cc1nn(C)c(C)c1C(C)NC(=O)Nc1cccnc1N1CCCC1 (stereo unspecified) | -6.88%
CCS(=O)(=O)N1C[C@@H](OCc2cccnc2)[C@H]2OCCC[C@H]21 | 3.6%
Cc1cnc(N2C[C@@H]3[C@@H](C2)OCC(=O)N3CC(C)C)nc1 | -0.173%
COc1cccc(CN(C)Cc2ccccc2C#N)c1OC | -5.92%
CC(C)NC(=O)N1CCc2c(CNc3ncccn3)cncc2C1 | 5.83%
CC(=O)N1CCOC2(CCCN(C(=O)c3ccc(Cl)cc3)C2)C1 (stereo unspecified) | -66.6%
CCC(C)N1CCC2(CC1)CN(c1cncnc1)C(=O)CO2 (stereo unspecified) | -0.414%
Cc1ccc(CN(CCN(C)C)C(=O)Nc2cc(C(N)=O)ccc2C)s1 | 13.1%
Cc1ncc(CN2CC[C@@](C)(O)[C@H](Oc3cccc(F)c3)C2)cn1 | -13.4%
O=C(c1cnccn1)N1CCc2onc(CN3CCOCC3)c2C1 | 9.47%
Cc1ccc(S(=O)(=O)N(C)c2ccsc2C(=O)NCC(C)C)cc1 | 10.6%
Cc1ccc(CN2C[C@@H]3CN(c4ncccn4)C[C@@H]3C2)cc1 | -2.02%
COc1cccc(Cn2cc(C3=CCN(CCO)CC3)cn2)c1 | -10.2%
CN(C)C(=O)Cc1ccccc1NCc1cccc(F)c1F | 9.03%
